Reference: ChEMBL document CHEMBL2412964, “Discovery of novel tetrahydro-pyrazolo [4,3-c] pyridines for the treatment of neuropathic pain: synthesis and neuropharmacology” (Eur J Med Chem, 2013)

Tests used:
Rattus norvegicus [1] = experiment: Antinociceptive activity in Wistar rat partial sciatic nerve ligation model assessed as reversal of mechanical allodynia at 100 mg/kg, ip after 120 mins (reference value: 2.9 +/- 0.3%); format: functional; conditions: route intraperitoneal
Rattus norvegicus [2] = experiment: Antinociceptive activity in Wistar rat partial sciatic nerve ligation model assessed as reversal of mechanical allodynia at 100 mg/kg, ip after 60 mins (reference value: 2.8 +/- 0.3%); format: functional; conditions: route intraperitoneal
Rattus norvegicus [3] = experiment: Antinociceptive activity in Wistar rat partial sciatic nerve ligation model assessed as reversal of mechanical allodynia at 100 mg/kg, ip after 30 mins (reference value: 2.9 +/- 0.3%); format: functional; conditions: route intraperitoneal
Rattus norvegicus [4] = experiment: Antinociceptive activity in Wistar rat chronic constriction injury model assessed as reversal of mechanical allodynia at 100 mg/kg, ip after 120 mins (reference value: 5.3 +/- 0.5%); format: functional; conditions: route intraperitoneal
Rattus norvegicus [5] = experiment: Antinociceptive activity in Wistar rat chronic constriction injury model assessed as reversal of mechanical allodynia at 100 mg/kg, ip after 60 mins (reference value: 4.9 +/- 1.0%); format: functional; conditions: route intraperitoneal
Rattus norvegicus [6] = experiment: Antinociceptive activity in Wistar rat chronic constriction injury model assessed as reversal of mechanical allodynia at 100 mg/kg, ip after 30 mins (reference value: 4.7 +/- 2.1%); format: functional; conditions: route intraperitoneal
Rattus norvegicus [7] = experiment: Antinociceptive activity in Wistar rat partial sciatic nerve ligation model assessed as reversal of cold allodynia at 100 mg/kg, ip after 120 mins (reference value: 1.5 +/- 0.5%); format: functional; conditions: route intraperitoneal
Rattus norvegicus [8] = experiment: Antinociceptive activity in Wistar rat partial sciatic nerve ligation model assessed as reversal of cold allodynia at 100 mg/kg, ip after 60 mins (reference value: 2.5 +/- 0.3%); format: functional; conditions: route intraperitoneal
Rattus norvegicus [9] = experiment: Antinociceptive activity in Wistar rat partial sciatic nerve ligation model assessed as reversal of cold allodynia at 100 mg/kg, ip after 30 mins (reference value: 4.1 +/- 1.0%); format: functional; conditions: route intraperitoneal
Rattus norvegicus [10] = experiment: Antinociceptive activity in Wistar rat chronic constriction injury model assessed as reversal of cold allodynia at 100 mg/kg, ip after 120 mins (reference value: 5.4 +/- 1.9%); format: functional; conditions: route intraperitoneal
Rattus norvegicus [11] = experiment: Antinociceptive activity in Wistar rat chronic constriction injury model assessed as reversal of cold allodynia at 100 mg/kg, ip after 60 mins (reference value: 6.3 +/- 1.9%); format: functional; conditions: route intraperitoneal
Rattus norvegicus [12] = experiment: Antinociceptive activity in Wistar rat chronic constriction injury model assessed as reversal of cold allodynia at 100 mg/kg, ip after 30 mins (reference value: 0.6 +/- 2.7%); format: functional; conditions: route intraperitoneal
Rattus norvegicus [13] = experiment: Antinociceptive activity in Wistar rat partial sciatic nerve ligation model assessed as reversal of tactile allodynia at 100 mg/kg, ip after 120 mins relative to control; format: functional; conditions: route intraperitoneal
Rattus norvegicus [14] = experiment: Antinociceptive activity in Wistar rat partial sciatic nerve ligation model assessed as reversal of tactile allodynia at 100 mg/kg, ip after 60 mins (reference value: 12.5 +/- 1.2%); format: functional; conditions: route intraperitoneal
Rattus norvegicus [15] = experiment: Antinociceptive activity in Wistar rat partial sciatic nerve ligation model assessed as reversal of tactile allodynia at 100 mg/kg, ip after 30 mins (reference value: 7.7 +/- 0.7%); format: functional; conditions: route intraperitoneal
Rattus norvegicus [16] = experiment: Antinociceptive activity in Wistar rat chronic constriction injury model assessed as reversal of tactile allodynia at 100 mg/kg, ip after 120 mins (reference value: 4.1 +/- 2.1%); format: functional; conditions: route intraperitoneal
Rattus norvegicus [17] = experiment: Antinociceptive activity in Wistar rat chronic constriction injury model assessed as reversal of tactile allodynia at 100 mg/kg, ip after 60 mins (reference value: 1.3 +/- 0.3%); format: functional; conditions: route intraperitoneal
Rattus norvegicus [18] = experiment: Antinociceptive activity in Wistar rat chronic constriction injury model assessed as reversal of tactile allodynia at 100 mg/kg, ip after 30 mins (reference value: 3.4 +/- 0.8%); format: functional; conditions: route intraperitoneal
Rattus norvegicus [19] = experiment: Antinociceptive activity in Wistar rat partial sciatic nerve ligation model assessed as reversal of spontaneous pain response at 100 mg/kg, ip after 120 mins (reference value: 1.2 +/- 0.1%); format: functional; conditions: route intraperitoneal
Rattus norvegicus [20] = experiment: Antinociceptive activity in Wistar rat partial sciatic nerve ligation model assessed as reversal of spontaneous pain response at 100 mg/kg, ip after 60 mins (reference value: 2.9 +/- 0.3%); format: functional; conditions: route intraperitoneal
Rattus norvegicus [21] = experiment: Antinociceptive activity in Wistar rat partial sciatic nerve ligation model assessed as reversal of spontaneous pain response at 100 mg/kg, ip after 30 mins (reference value: 3.2 +/- 0.3%); format: functional; conditions: route intraperitoneal
Rattus norvegicus [22] = experiment: Antinociceptive activity in Wistar rat chronic constriction injury model assessed as reversal of spontaneous pain response at 100 mg/kg, ip after 120 mins (reference value: 4.5 +/- 0.2%); format: functional; conditions: route intraperitoneal
Rattus norvegicus [23] = experiment: Antinociceptive activity in Wistar rat chronic constriction injury model assessed as reversal of spontaneous pain response at 100 mg/kg, ip after 60 mins (reference value: 4.6 +/- 0.6%); format: functional; conditions: route intraperitoneal
Rattus norvegicus [24] = experiment: Antinociceptive activity in Wistar rat chronic constriction injury model assessed as reversal of spontaneous pain response at 100 mg/kg, ip after 30 mins (reference value: 8.9 +/- 4.6%); format: functional; conditions: route intraperitoneal
Mus musculus [25] = experiment: Antinociceptive activity in Swiss albino mouse assessed as inhibition of formalin-induced flinching at 100 mg/kg administered 30 mins prior to test measured for 10 to 30 mins relative to control; format: functional
Mus musculus [26] = experiment: Antinociceptive activity in Swiss albino mouse assessed as inhibition of formalin-induced flinching at 100 mg/kg administered 30 mins prior to test measured up to 5 mins relative to control; format: functional
Mus musculus [27] = experiment: Antinociceptive activity in Swiss albino mouse assessed as inhibition of acetic acid-induced writhing at 100 mg/kg administered 30 mins prior to acetic acid-challenge measured for 30 mins relative to control; format: functional
How it was run: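 Swiss albino mice (20–25 g, either sex); writhing induced by i.p. 0.1 mL of 2.0% v/v acetic acid given half an hour after test compound dosing.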

Mus musculus [28] = species: Mus musculus; experiment: Neurotoxicity in Swiss albino mouse assessed as minimal motor impairment after 4 hrs by rotarod test; format: toxicity, organism-based; conditions: in vivo
How it was run: (§1)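 Mice, either sex, 20-25 g, dosed at 30, 100 and 300 mg/kg. Minimal motor impairment was scored on the rotarod at 0.5 and 4.0 h. Value reported is the minimum dose showing the effect in half or more of three mice per group.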

Mus musculus [29] = species: Mus musculus; experiment: Neurotoxicity in Swiss albino mouse assessed as minimal motor impairment after 0.5 hrs by rotarod test; format: toxicity, organism-based; conditions: in vivo; how it was run: as §1
Mus musculus [30] = experiment: Neurotoxicity in Swiss albino mouse assessed as minimal motor impairment at 300 mg/kg after 4 hrs by rotarod test; format: toxicity, organism-based; design: dose 300 mg/kg; conditions: in vivo
How it was run: (§2)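 Swiss albino mice of either sex, 20-25 g, dosed at 30, 100 and 300 mg/kg, three per group. Minimal motor impairment scored by rotarod at 0.5 and 4.0 h after dosing. Reported value is the lowest dose giving impairment in half or more of the mice.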

Mus musculus [31] = experiment: Neurotoxicity in Swiss albino mouse assessed as minimal motor impairment at 300 mg/kg after 0.5 hrs by rotarod test; format: toxicity, organism-based; design: dose 300 mg/kg; conditions: in vivo; how it was run: as §2

| SMILES | Activity (Rattus norvegicus [1]) [%] | Activity (Rattus norvegicus [2]) [%] | Activity (Rattus norvegicus [3]) [%] | Activity (Rattus norvegicus [4]) [%] | Activity (Rattus norvegicus [5]) [%] | Activity (Rattus norvegicus [6]) [%] | Activity (Rattus norvegicus [7]) [%] | Activity (Rattus norvegicus [8]) [%] | Activity (Rattus norvegicus [9]) [%] | Activity (Rattus norvegicus [10]) [%] | Activity (Rattus norvegicus [11]) [%] | Activity (Rattus norvegicus [12]) [%] | Activity (Rattus norvegicus [13]) [%] | Activity (Rattus norvegicus [14]) [%] | Activity (Rattus norvegicus [15]) [%] | Activity (Rattus norvegicus [16]) [%] | Activity (Rattus norvegicus [17]) [%] | Activity (Rattus norvegicus [18]) [%] | Activity (Rattus norvegicus [19]) [%] | Activity (Rattus norvegicus [20]) [%] | further results |
| --- | --- | --- | --- | --- | --- | --- | --- | --- | --- | --- | --- | --- | --- | --- | --- | --- | --- | --- | --- | --- | --- |
| CCN1CCc2c(c(C)nn2C(=O)Nc2cc(C)ccc2C)C1 | 14.6 | 20.8 | 39.6 | 16.8 | 20.7 | 3.8 | 12 | 14.8 | 17.1 | 14.1 | 18.7 | 18.4 | 3.5 | 16 | 27.6 | 2.2 | 9.9 | 17.3 | 4.8 | 11.1 | Activity (Rattus norvegicus [21]): 7.5%; Activity (Rattus norvegicus [22]): 27.7%; Activity (Rattus norvegicus [23]): 33.3%; Activity (Rattus norvegicus [24]): 23.6%; inhibition in vivo at 100 mg/kg (Mus musculus [25]): 55.8%; inhibition in vivo at 100 mg/kg (Mus musculus [26]): 2.6%; inhibition in vivo at 100 mg/kg (Mus musculus [27]): 62.2%; MLD (Mus musculus [28]): 300 mg/kg; MLD (Mus musculus [29]): 300 mg/kg |
| CCN1CCc2c(c(C(C)(C)C)nn2C(=O)Nc2ccc(F)cc2F)C1 | 43.9 | 60.2 | 60 | 11.2 | 72.9 | 70.8 | 40 | 64.4 | 64.3 | 40 | 64.4 | 64.3 | 38.3 | 51.7 | 66.7 | 51.7 | 58.3 | 61.2 | 56.9 | 65 | Activity (Rattus norvegicus [21]): 89.3%; Activity (Rattus norvegicus [22]): 91.6%; Activity (Rattus norvegicus [23]): 85.9%; Activity (Rattus norvegicus [24]): 81.6%; inhibition in vivo at 100 mg/kg (Mus musculus [25]): 73.4%; inhibition in vivo at 100 mg/kg (Mus musculus [26]): 4.4%; inhibition in vivo at 100 mg/kg (Mus musculus [27]): 71.9%; MLD (Mus musculus [28]): 100 mg/kg; MLD (Mus musculus [29]): 100 mg/kg |
| CCN1CCc2c(c(C)nn2C(=O)Nc2ccc(F)cc2F)C1 | 63.3 | 58.9 | 62.1 | 63.3 | 58.9 | 62.1 | 40 | 35.4 | 58.7 | 40.6 | 53.1 | 72.7 | 39.2 | 41.7 | 58.3 | 67 | 69.6 | 39.3 | 14.7 | 28.2 | Activity (Rattus norvegicus [21]): 59.2%; Activity (Rattus norvegicus [22]): 72.8%; Activity (Rattus norvegicus [23]): 63.6%; Activity (Rattus norvegicus [24]): 69.3%; inhibition in vivo at 100 mg/kg (Mus musculus [25]): 14.3%; inhibition in vivo at 100 mg/kg (Mus musculus [26]): 7.8%; inhibition in vivo at 100 mg/kg (Mus musculus [27]): 76.3%; Activity (Mus musculus [30]): Non-toxic; Activity (Mus musculus [31]): Non-toxic |
| CCN1CCc2c(c(C)nn2C(=O)Nc2cc(C)ccc2F)C1 | 18.2 | 40.2 | 44.8 | 14.3 | 42.9 | 35.7 | 7.9 | 16 | 13 | 2.8 | 21.2 | 15 | 3.5 | 15.1 | 20.2 | 13.7 | 9.9 | 6.6 | 17.3 | 26.6 | Activity (Rattus norvegicus [21]): 57.6%; Activity (Rattus norvegicus [22]): 51.8%; Activity (Rattus norvegicus [23]): 11%; Activity (Rattus norvegicus [24]): 15%; inhibition in vivo at 100 mg/kg (Mus musculus [25]): 15%; inhibition in vivo at 100 mg/kg (Mus musculus [26]): 5.2%; inhibition in vivo at 100 mg/kg (Mus musculus [27]): 10.5%; Activity (Mus musculus [30]): Non-toxic; Activity (Mus musculus [31]): Non-toxic |
| CCN1CCc2c(c(C)nn2C(=O)Nc2ccc(Cl)cc2)C1 | 11.3 | 5 | 17.5 | 8.3 | 14.6 | 14.6 | 11 | 7.9 | 13.2 | 9.5 | 23 | 15.9 | 14.2 | 8.2 | 18.1 | 19.7 | 8 | 13.2 | 11 | 12.7 | Activity (Rattus norvegicus [21]): 13.6%; Activity (Rattus norvegicus [22]): 27.4%; Activity (Rattus norvegicus [23]): 15%; Activity (Rattus norvegicus [24]): 16.9%; inhibition in vivo at 100 mg/kg (Mus musculus [25]): 7.5%; inhibition in vivo at 100 mg/kg (Mus musculus [26]): 1.7%; inhibition in vivo at 100 mg/kg (Mus musculus [27]): 55.2%; Activity (Mus musculus [30]): Non-toxic; Activity (Mus musculus [31]): Non-toxic |
| CCN1CCc2c(c(C)nn2C(=O)Nc2c(C)cccc2C)C1 | 44.4 | 69.4 | 57.8 | 26.1 | 73.2 | 67 | 37.2 | 41.6 | 61.3 | 13.4 | 52.6 | 63.4 | 38.3 | 46.4 | 18.4 | 65.1 | 58 | 55 | 58.4 | 66.1 | Activity (Rattus norvegicus [21]): 70.3%; Activity (Rattus norvegicus [22]): 53.7%; Activity (Rattus norvegicus [23]): 68.3%; Activity (Rattus norvegicus [24]): 77.3%; inhibition in vivo at 100 mg/kg (Mus musculus [25]): 78.9%; inhibition in vivo at 100 mg/kg (Mus musculus [26]): 12.2%; inhibition in vivo at 100 mg/kg (Mus musculus [27]): 60.5%; Activity (Mus musculus [30]): Non-toxic; Activity (Mus musculus [31]): Non-toxic |
